≈ marks a conversion by molar mass, not a printed value.
What was measured:
Trichomonas vaginalis [1] = test: Anti-trichomonas activity against MTZ-resistant Trichomonas vaginalis incubated for 3 to 48 hrs by trypan blue exclusion assay; assay type: functional
Outline: (§1)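 Trichomonas vaginalis trophozoites (5 × 10^4/L as printed) in TYM medium; DMSO stocks (100.0 mg/mL) serially diluted in TYM to 0.1 mg/mL, DMSO/TYM vehicle controls. Anaerobic incubation at 37 °C; viability checked 3–48 h by microscopy (200×) with trypan blue exclusion. MIC = lowest concentration killing all cells within 48 h.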

Sporothrix schenckii = test: Antifungal activity against Sporothrix schenckii incubated for 48 hrs by broth micro-dilution method; assay type: functional
Outline: (§2)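 Broth microdilution per NCCLS guidelines in RPMI 1640 buffered with MOPS; starting inoculum 1–5 × 10^3 CFU/mL; plates incubated at 35 °C, MIC read after 48 h.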

Aspergillus fumigatus = test: Antifungal activity against Aspergillus fumigatus incubated for 48 hrs by broth micro-dilution method; assay type: functional; outline: as §2
[2] = system: Trichophyton mentagrophytes; test: Antifungal activity against Trichophyton mentagrophytes incubated for 48 hrs by broth micro-dilution method; assay type: functional; outline: as §2
HeLa = test: Cytotoxicity against human HeLa cells assessed as reduction in cell viability at 200 ug/ml incubated for 24 hrs by MTT assay; assay type: cell-based
Outline: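 HeLa cells seeded at 5 × 10^4 per well, exposed 24 h to compound dilutions in culture medium or vehicle control; MTT (5 mg/mL in pH 7.4 buffer) added, formazan dissolved in DMSO, absorbance read at 540 nm.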

Trichomonas vaginalis [3] = test: Anti-trichomonas activity against MTZ-susceptible Trichomonas vaginalis incubated for 3 to 48 hrs by trypan blue exclusion assay; assay type: functional; outline: as §1
[4] = Spermicidal activity in liquefied human semen assessed as reduction in motile spermatozoa incubated at 37 degC for 30 mins; assay type: functional, Sperm; conditions: for minimal effective concentration: Homo sapiens, Sperm, Semen, 0.5 h, read-out: MEC
Outline: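 Compounds dissolved in minimal DMSO, diluted with 0.85% saline to 1.0% test solution; liquefied human semen mixed 1:5 with test solution, vortexed 10 s; motile sperm scored by phase-contrast microscopy over 60 s in five fields. MEC = lowest concentration immobilizing 100% of sperm, still immotile after dilution with nutrient medium.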

Candida parapsilosis = test: Antifungal activity against Candida parapsilosis ATCC 22019 incubated for 48 hrs by broth micro-dilution method; assay type: functional; conditions: Lodderomyces parapsilosis, ATCC 22019, 48 h; outline: as §2
[5] = Effect on Lactobacillus jensenii ATCC 25258 62G assessed as effect on microbial proliferation at 200 ug/ml incubated for 24 hrs
Outline: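 L. jensenii ATCC 25258 (strain 62G) in 6% Rogosa SL broth with 0.132% acetic acid; serial compound dilutions or vehicle in triplicate, ~1000 CFU per well, 24 h at 37 °C, humidified 5% CO2; growth read as OD610, expressed relative to control = 100.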

[6] = biological target: Human immunodeficiency virus type 1 reverse transcriptase (Human immunodeficiency virus 1) (UniProt Q72547); test: Inhibition of HIV1 reverse transcriptase at 100 ug/ml incubated for 1 hr by ELISA method
Outline: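 Non-radioactive colorimetric ELISA: template/primer with dNTPs plus HIV-1 RT in lysis buffer ± compound (100 µg/mL), 1 h at 37 °C; RT-free buffer as negative control, nevirapine as positive control. Product captured on streptavidin plate 1 h at 37 °C, detected with anti-DIG-POD and ABTS, OD 405 nm.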

Trichomonas vaginalis [7] = test: Resistance index, ratio of MIC for MTZ-resistant Trichomonas vaginalis to MIC for MTZ-susceptible Trichomonas vaginalis; assay type: functional
Cryptococcus neoformans = test: Antifungal activity against Cryptococcus neoformans incubated for 48 hrs by broth micro-dilution method; assay type: functional; outline: as §2
Candida albicans = test: Antifungal activity against Candida albicans incubated for 48 hrs by broth micro-dilution method; assay type: functional; outline: as §2
[8] = Terminal half life in New-Zealand rabbit at 33 mg/kg dosed through vaginal administration by LC-MS/MS method; assay type: ADME, organism-based, Oryctolagus cuniculus; conditions: in vivo, read-out: beta t1/2 (converted)
Outline: (§3)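 Female New Zealand rabbits received a single vaginal dose of 33 mg/kg. Drug in plasma was quantified by LC-MS/MS on a C18 column with phenacetin as internal standard. For each plasma sample (50 µL), 200 µL of internal-standard solution (200 ng/mL phenacetin in acetonitrile) was added. Samples were mixed, centrifuged at 13,000 rpm for 20 min, and the supernatant injected. The method was validated to FDA bioanalytical criteria.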

[9] = Cmax in New-Zealand rabbit at 33 mg/kg dosed through vaginal administration by LC-MS/MS method; assay type: ADME, organism-based, Oryctolagus cuniculus; parameters: dose 33 mg/kg; conditions: in vivo; outline: as §3
Oryctolagus cuniculus = test: Drug level in plasma of New-Zealand rabbit at 33 mg/kg dosed through vaginal administration by LC-MS/MS method; assay type: ADME, organism-based; conditions: in vivo, other; outline: as §3
[10] = Stability in simulated vaginal fluid at pH 4.2 at 200 ng/ml by LC-MS/MS method; conditions: buffer
[11] = AUC (0 to infinity) in New-Zealand rabbit at 33 mg/kg dosed through vaginal administration by LC-MS/MS method; assay type: ADME, organism-based, Oryctolagus cuniculus; parameters: dose 33 mg/kg, time infinity; conditions: in vivo; outline: as §3
[12] = Tmax in New-Zealand rabbit at 33 mg/kg dosed through vaginal administration by LC-MS/MS method; assay type: ADME, organism-based, Oryctolagus cuniculus; conditions: in vivo; outline: as §3

| SMILES | MIC (Trichomonas vaginalis [1]) [µM] | MIC (Sporothrix schenckii) [µM] | MIC (Aspergillus fumigatus) [µM] | MIC [2] [µM] | Activity (HeLa) | MIC (Trichomonas vaginalis [3]) [µM] | MEC [4] [%] | minimal effective concentration [4] [µM] | MIC (Candida parapsilosis) [µM] | Activity [5] | inhibition [6] [%] | Ratio (Trichomonas vaginalis [7]) | MIC (Cryptococcus neoformans) [µM] | MIC (Candida albicans) [µM] | half-life [8] [min] | Cmax [9] [ng/mL] | Drug uptake (Oryctolagus cuniculus) | Stability [10] [h] | AUC(0-inf) [11] [ng·h/mL] | Tmax [12] [min] |
| --- | --- | --- | --- | --- | --- | --- | --- | --- | --- | --- | --- | --- | --- | --- | --- | --- | --- | --- | --- | --- |
| CCCCNC(=S)N1CCN(CCC(O)c2ccccc2)CC1 (configuration not stated) | 187 (≈ 62.6 µg/mL) | > 81.2 | > 81.2 | > 81.2 | Non-toxic | 46.4 (≈ 15.6 µg/mL) | 0.05 | 1490 | > 81.2 | Non-toxic | 29.1 | 4 | > 81.2 | > 81.2 | – | – | – | – | – | – |
| FC(F)(F)c1ccc(OC(CCN2CCN(C(=S)NCCc3ccccc3)CC2)c2ccccc2)cc1 (configuration not stated) | 118 (≈ 62.5 µg/mL) | > 81.2 | > 81.2 | > 81.2 | Non-toxic | 47.3 (≈ 25 µg/mL) | >1 | > 19000 | > 81.2 | Non-toxic | 38.4 | 2 | > 81.2 | > 81.2 | – | – | – | – | – | – |
| OC(CCN1CCN(C(=S)NCc2ccccc2)CC1)c1ccccc1 (configuration not stated) | 339 (≈ 125 µg/mL) | > 81.2 | > 81.2 | > 81.2 | Non-toxic | 169 (≈ 62.6 µg/mL) | 0.05 | 1350 | > 81.2 | Non-toxic | 47.2 | 2 | > 81.2 | > 81.2 | – | – | – | – | – | – |
| O=C(CCN1CCN(C(=S)NCCc2ccccc2)CC1)c1ccccc1 | 164 (≈ 62.6 µg/mL) | > 81.2 | > 81.2 | > 81.2 | Non-toxic | 40.8 (≈ 15.6 µg/mL) | 0.01 | 260 | > 81.2 | Non-toxic | 50.2 | 2 | > 81.2 | > 81.2 | – | – | – | – | – | – |
| Cc1ncc([N+](=O)[O-])n1CCO [METRONIDAZOLE] | 293 (≈ 50.1 µg/mL) | – | – | – | – | 19.7 (≈ 3.37 µg/mL) | – | – | – | – | – | 15 | – | – | – | – | – | – | – | – |
| OC(CCN1CCN(C(=S)Nc2ccccc2)CC1)c1ccccc1 (configuration not stated) | 352 (≈ 125 µg/mL) | > 81.2 | > 81.2 | > 81.2 | Non-toxic | – | 0.1 | 2820 | > 81.2 | Non-toxic | – | 2 | > 81.2 | > 81.2 | – | – | – | – | – | – |
| FC(F)(F)c1ccc(OC(CCN2CCN(C(=S)Nc3ccccc3)CC2)c2ccccc2)cc1 (configuration not stated) | – | > 81.2 | > 81.2 | > 81.2 | Non-toxic | 50.1 (≈ 25 µg/mL) | 0.05 | 1000 | > 81.2 | Non-toxic | 21.1 | 2 | > 81.2 | > 81.2 | – | – | – | – | – | – |
| OC(Cn1cncn1)(Cn1cncn1)c1ccc(F)cc1F [FLUCONAZOLE] | – | 6.53 (≈ 2 µg/mL) | > 81.2 | > 81.2 | – | – | – | – | 6.53 (≈ 2 µg/mL) | – | – | – | 6.53 (≈ 2 µg/mL) | 3.26 (≈ 0.998 µg/mL) | – | – | – | – | – | – |
| CCCCNC(=S)N1CCN(CCC(=O)c2ccccc2)CC1 | 188 (≈ 62.6 µg/mL) | > 81.2 | > 81.2 | 9.34 (≈ 3.11 µg/mL) | Non-toxic | 46.7 (≈ 15.6 µg/mL) | 0.01 | 300 | > 81.2 | Non-toxic | 72.3 | 4 | 9.34 (≈ 3.11 µg/mL) | 74.8 (≈ 24.9 µg/mL) | 280 | 4.43 | Not Active | > 1 | 14.7 | 45 |
| FC(F)(F)c1ccc(OC(CCN2CCN(C(=S)NCc3ccccc3)CC2)c2ccccc2)cc1 (configuration not stated) | 243 (≈ 125 µg/mL) | > 81.2 | > 81.2 | 6.07 (≈ 3.12 µg/mL) | Non-toxic | 60.9 (≈ 31.3 µg/mL) | >1 | > 19500 | > 81.2 | Non-toxic | 51 | 2 | 12.1 (≈ 6.21 µg/mL) | > 81.2 | – | – | – | – | – | – |
| CCCCNC(=S)N1CCN(CCC(Oc2ccc(C(F)(F)F)cc2)c2ccccc2)CC1 (configuration not stated) | 261 (≈ 125 µg/mL) | > 81.2 | > 81.2 | > 81.2 | Non-toxic | 130 (≈ 62.6 µg/mL) | >1 | > 20900 | > 81.2 | Non-toxic | 59.6 | 2 | > 81.2 | > 81.2 | – | – | – | – | – | – |
| FC(F)(F)c1ccc(OC(CCN2CCN(C(=S)NC3CCCCC3)CC2)c2ccccc2)cc1 (configuration not stated) | 495 (≈ 250 µg/mL) | > 81.2 | > 81.2 | > 81.2 | Non-toxic | 64.3 (≈ 32.5 µg/mL) | >1 | > 19800 | > 81.2 | Non-toxic | 24.3 | 2 | > 81.2 | > 81.2 | – | – | – | – | – | – |
| OC(CCN1CCN(C(=S)NC2CCCCC2)CC1)c1ccccc1 (configuration not stated) | 174 (≈ 62.8 µg/mL) | > 81.2 | > 81.2 | > 81.2 | Non-toxic | 173 (≈ 62.6 µg/mL) | 1 | 27700 | > 81.2 | Non-toxic | 24.3 | 2 | > 81.2 | > 81.2 | – | – | – | – | – | – |
| O=C(CCN1CCN(C(=S)Nc2ccccc2)CC1)c1ccccc1 | 354 (≈ 125 µg/mL) | > 81.2 | > 81.2 | 17.6 (≈ 6.22 µg/mL) | Non-toxic | 88.5 (≈ 31.3 µg/mL) | 0.1 | 2830 | > 81.2 | Non-toxic | 49.2 | 2 | 17.6 (≈ 6.22 µg/mL) | > 81.2 | – | – | – | – | – | – |
| OC(CCN1CCN(C(=S)NCCc2ccccc2)CC1)c1ccccc1 (configuration not stated) | 163 (≈ 62.6 µg/mL) | > 81.2 | > 81.2 | > 81.2 | Non-toxic | 40.6 (≈ 15.6 µg/mL) | 0.1 | 2610 | > 81.2 | Non-toxic | 45.3 | 4 | > 81.2 | > 81.2 | – | – | – | – | – | – |
| O=C(CCN1CCN(C(=S)NCc2ccccc2)CC1)c1ccccc1 | 341 (≈ 125 µg/mL) | > 81.2 | > 81.2 | 4.22 (≈ 1.55 µg/mL) | Non-toxic | 85.1 (≈ 31.3 µg/mL) | 0.1 | 2720 | > 81.2 | Non-toxic | 58.3 | 2 | 8.47 (≈ 3.11 µg/mL) | 67.9 (≈ 25 µg/mL) | – | – | – | – | – | – |
| O=C(CCN1CCN(C(=S)NC2CCCCC2)CC1)c1ccccc1 | 175 (≈ 62.8 µg/mL) | > 81.2 | > 81.2 | 4.33 (≈ 1.56 µg/mL) | Non-toxic | 43.3 (≈ 15.6 µg/mL) | 0.05 | 1390 | > 81.2 | Non-toxic | 47.7 | 2 | 8.6 (≈ 3.09 µg/mL) | 34.7 (≈ 12.5 µg/mL) | – | – | – | – | – | – |

Reference: ChEMBL document CHEMBL3612038, “N-Alkyl/aryl-4-(3-substituted-3-phenylpropyl)piperazine-1-carbothioamide as dual-action vaginal microbicides with reverse transcriptase inhibition” (Eur J Med Chem, 2015)
